In the library only some 3.2% were active in any assay of this set; here they are far more common.
TRPML3 ag – human mucolipin-3 channel agonism; HEK293 TRPML3-YFP, Fluo-8 calcium fluorescence; 100% = the carbachol control signal; activation, % at 3 µM; 0.29% of 220,000 active; AID 1448;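 active means activation above its plate's cutoff, the mean activation of the plate's test wells plus 3 SD, cut at about 12% in these data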;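 further: 0% = DMSO only wells and 100% = carbachol wells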
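Test system: HEK293 cells stably carrying human TRPML3-YFP; Doses: single dose, 3 µM final nominal compound, 0.3% DMSO final; Schedule: dye loading 1 h 37 °C then 30 min ambient, 125 s read; Technique: Fluo-8 calcium fluorescence; Benchmarks: high control carbachol 87 µM, low control DMSO.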
OX1R antag-1 – antagonists of human orexin 1 receptor (OX1R); O43613; OX1R-expressing cells, FRET antagonist read-out; inhibition, % at 6.6 µM; 1.8% of 330,000 active; AID 485270; in the data active means inhibition mostly above about 38%, no sharp cut-off; inactive means mostly below about 40%;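 further: 0% = agonist challenge alone and 100% = reference antagonist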
OX1R antag-2 – antagonists of human orexin 1 receptor | O43613 | CHO/OX1R cells, Fluo-8 calcium fluorescence, orexin A | inhibition, % at 5 µM | 0.43% of 330,000 active | AID 434989;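 active means inhibition above its plate's threshold, mean inhibition of all tested compounds on the plate plus 3 SD, cut at about 37% in these data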;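 further: 0% = orexin A challenge wells and 100% = SB-334867-A antagonist wells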
CHO parental Ca – counter-screen for OX1R antagonists: effect in parental CHO cells. parental CHO-K1, ATP-induced calcium, Fluo-8 fluorescence. inhibition, % at 5.6 µM. 0.63% of 330,000 active. AID 463079;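 active means inhibition above that plate's mean sample inhibition plus 3 SD, cut at about 26% in these data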;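 further: 0% = ATP-challenged DMSO wells and 100% = DMSO wells without ATP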
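Test system: parental CHO cells; detection: calcium-sensitive Fluo-8 fluorescence; evaluation: percent inhibition of calcium signal; also added: ATP as calcium-mobilizing challenge; repeats: one well per compound; control set: ATP-challenged DMSO wells low, unchallenged DMSO wells high; compound: single nominal dose of 5.6 µM per compound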
GPR7 antagonist – blocks human GPR7 receptor signaling | 1.1% of 290,000 active | P48145 | GPR7-expressing cells, fluorescence antagonist assay | inhibition, % at 4.4 µM; in the data active means inhibition above about 16%, passing the limit was not always enough;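 further: cells stimulated with the agonist NPW; 0% = agonist with vehicle and 100% = vehicle without agonist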
Target sequence (P48145 whole entry, looked up): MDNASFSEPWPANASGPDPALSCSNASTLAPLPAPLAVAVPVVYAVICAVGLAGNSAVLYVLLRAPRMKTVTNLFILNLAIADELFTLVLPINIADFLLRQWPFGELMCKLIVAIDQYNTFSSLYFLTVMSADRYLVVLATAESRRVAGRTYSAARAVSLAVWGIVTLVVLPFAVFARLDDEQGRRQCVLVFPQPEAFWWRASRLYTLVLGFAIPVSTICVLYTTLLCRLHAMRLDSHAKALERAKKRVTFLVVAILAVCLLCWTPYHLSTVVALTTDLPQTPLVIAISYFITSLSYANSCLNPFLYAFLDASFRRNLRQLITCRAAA
zfTRPN1 agonist – agonists of zebrafish TRPN1 channel | 0.18% of 220,000 active | AID 1424 | HEK293 zebrafish TRPN1-YFP, Fluo-8 calcium fluorescence; 100% = response to 87 µM carbachol | activation, % at 3 µM;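 active means activation above its plate's cutoff, the mean activation of test wells on that plate plus 3 SD, cut at about 19% in these data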;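 further: 0% = DMSO alone and 100% = 87 µM carbachol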
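Material: zebrafish TRPN1-YFP in HEK293 cells; Doses: single test compound dose, 3 µM nominal, 0.3% DMSO; Timing: dye loading 1 h at 37 °C, then 30 min room temperature; Technique: intracellular calcium fluorescence with Fluo-8; Benchmarks: high carbachol 87 µM, low DMSO alone.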
GPR7 antag cf – human GPR7 antagonism, confirmation assay; AID 1952; 52% of 2,400 active; GPR7-expressing cells, calcium fluorescence antagonist mode; shares compounds with GPR7 antagonist; inhibition, % at 4.4 µM; in the data active means inhibition above about 24%;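 further: stimulated with the GPR7 agonist NPW; 0% = agonist plus vehicle and 100% = vehicle alone without agonist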
MCHR1 antag – MCHR1 (human) antagonism in GPR7 counter-screen; AID 2148; shares compounds with GPR7 antagonist; inhibition, % at 4.4 µM; 62% of 2,400 active; MCHR1-expressing cells, fluorescence antagonist assay; in the data active means inhibition above about 22%;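 further: 0% = vehicle with agonist and 100% = vehicle without agonist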
An asterisk follows results filed as active.

For COc1ccc(C(=O)c2c(C)c3ccccc3n2CC(O)CNC(C)C)cc1 (stereo unspecified) the results were TRPML3 ag 1, OX1R antag-1 5, OX1R antag-2 -20, CHO parental Ca -14, GPR7 antagonist 21*, zfTRPN1 agonist 0, GPR7 antag cf 12 and MCHR1 antag 18.
O=C(O)CCN1CCc2ccccc2C1c1cccs1 (stereo unspecified) was read as TRPML3 ag 1, OX1R antag-1 18, OX1R antag-2 12, CHO parental Ca 9, GPR7 antagonist -2 and zfTRPN1 agonist 0.
CC(=O)c1cccc(NC(=O)c2ccc(N(C)S(=O)(=O)c3ccc(C)cc3)cc2)c1 was read as OX1R antag-1 18, OX1R antag-2 9, CHO parental Ca 4, GPR7 antagonist 30*, GPR7 antag cf 5 and MCHR1 antag 37*.
Screening CCC(CC)C1C(C#N)=C(N)SC(N)=C1C#N returned TRPML3 ag 1, OX1R antag-1 1, OX1R antag-2 -4, CHO parental Ca -5, GPR7 antagonist 22*, zfTRPN1 agonist 5, GPR7 antag cf 10 and MCHR1 antag 18.
For COc1ccc(OC)c(NS(=O)(=O)c2ccc(Cl)nc2)c1 the results were TRPML3 ag 0, OX1R antag-1 10, OX1R antag-2 -26, CHO parental Ca -10, GPR7 antagonist -5 and zfTRPN1 agonist 0.
Screening O=C(c1cc2cc([N+](=O)[O-])ccc2s1)N1CCCCC1 returned TRPML3 ag 0, OX1R antag-1 20, OX1R antag-2 -16, CHO parental Ca -14, GPR7 antagonist -9 and zfTRPN1 agonist 1.
Clc1ccc(CN2CCSCC2)cc1Cl was read as OX1R antag-1 16, OX1R antag-2 -13, CHO parental Ca -8 and GPR7 antagonist -8.
Screening O=[N+]([O-])c1cc(S(=O)(=O)N2CCCCCC2)ccc1Cl returned TRPML3 ag 22*, GPR7 antagonist 39*, zfTRPN1 agonist -3, GPR7 antag cf 63* and MCHR1 antag 19.
For O=[N+]([O-])c1ccc(C(=S)N2CCC(Cc3ccccc3)CC2)cc1 the results were TRPML3 ag 1, OX1R antag-1 12, OX1R antag-2 -10, CHO parental Ca -6, GPR7 antagonist 1 and zfTRPN1 agonist 1.
C=CCN(CC=C)S(=O)(=O)c1ccc(NC(=S)NC(=O)/C=C/c2cccc3ccccc23)cc1 was read as TRPML3 ag 1, OX1R antag-1 8, OX1R antag-2 -17, CHO parental Ca -17, GPR7 antagonist 4 and zfTRPN1 agonist 2.
Screening NS(=O)(=O)c1ccc(CNC(=O)Cc2ccccc2F)cc1 returned TRPML3 ag 1, OX1R antag-1 4, OX1R antag-2 -8, CHO parental Ca -6, GPR7 antagonist 1 and zfTRPN1 agonist 1.
`O=[N+]([O-])c1ccc(NC(=S)NCCc2ccccc2)cc1` gave TRPML3 ag 12*, OX1R antag-1 47*, OX1R antag-2 6, CHO parental Ca 51*, GPR7 antagonist 47*, zfTRPN1 agonist 19*, GPR7 antag cf 61* and MCHR1 antag 59*.
Screening CC(C)(CO)NC(=O)Nc1ccc(Cl)c(Cl)c1 returned TRPML3 ag 2, OX1R antag-1 2, OX1R antag-2 2, CHO parental Ca 13, GPR7 antagonist 26*, zfTRPN1 agonist 4, GPR7 antag cf -6 and MCHR1 antag 10.
Screening CN(C)CCCCOc1ccc(Br)cc1Cl returned TRPML3 ag 1, OX1R antag-1 29, OX1R antag-2 -8, CHO parental Ca -6, GPR7 antagonist 29*, zfTRPN1 agonist 0, GPR7 antag cf 17 and MCHR1 antag 18.
COc1ccc(NC(=O)CSc2nnc(N)s2)cc1S(=O)(=O)N1CCCCC1 was read as OX1R antag-1 -1, OX1R antag-2 -9 and CHO parental Ca 1.
CC/C(=N\O)c1c(O)c2c(n(-c3ccccc3)c1=O)CCCC2 was read as TRPML3 ag 0, OX1R antag-1 -2, OX1R antag-2 -20, CHO parental Ca -14, GPR7 antagonist -13 and zfTRPN1 agonist 0.
`O=C(NCc1cc(C(F)(F)F)ccc1Cl)c1cccc2c1C(=O)c1ccc(Cl)cc1S2(=O)=O` gave OX1R antag-1 6, OX1R antag-2 -4 and CHO parental Ca 5.
C=CCN1C(=O)CSc2ccc(C(=O)NCc3cccs3)cc21 was read as TRPML3 ag 0, OX1R antag-1 14, OX1R antag-2 -22, CHO parental Ca -14, GPR7 antagonist 28*, zfTRPN1 agonist 2, GPR7 antag cf 10 and MCHR1 antag 13.
COCCNC(=S)Nc1ccc2[nH]c(=O)[nH]c2c1 was read as TRPML3 ag 0, OX1R antag-1 16, OX1R antag-2 -9, CHO parental Ca 7, GPR7 antagonist -4 and zfTRPN1 agonist 1.
`CCC(=O)Nc1cccc(NC(=O)CSc2nnnn2Cc2ccccc2)c1` gave TRPML3 ag 0, OX1R antag-1 24, OX1R antag-2 -29, CHO parental Ca -33, GPR7 antagonist 23*, zfTRPN1 agonist 1, GPR7 antag cf 12 and MCHR1 antag 14.
O=C(Oc1ccc(C(=S)N2CCC(O)CC2)cc1)c1ccc(Cl)cc1 was read as TRPML3 ag 2, OX1R antag-1 0, OX1R antag-2 -16, CHO parental Ca -1, GPR7 antagonist 26*, zfTRPN1 agonist 3, GPR7 antag cf 34* and MCHR1 antag 38*.
For Cn1nnnc1SCCNCc1ccccc1OCc1ccc(Cl)cc1 the results were TRPML3 ag 1, OX1R antag-1 26, OX1R antag-2 -24, CHO parental Ca 14, GPR7 antagonist 10 and zfTRPN1 agonist -1.
CCCc1cc(=O)[nH]c(Nc2ccc(O)cc2)n1 was read as TRPML3 ag 0, OX1R antag-1 11, OX1R antag-2 -5, CHO parental Ca -1, GPR7 antagonist -4 and zfTRPN1 agonist -1.
For CSc1ncccc1C(=O)NNc1cc(Cl)ccc1Cl the results were OX1R antag-1 15, OX1R antag-2 -10, CHO parental Ca -14 and GPR7 antagonist -5.
COc1ccc(C)cc1NC(=O)c1ccc(N(C)S(C)(=O)=O)cc1 was read as TRPML3 ag 0, OX1R antag-1 16, OX1R antag-2 -15, CHO parental Ca -14, GPR7 antagonist 31*, zfTRPN1 agonist 1, GPR7 antag cf 7 and MCHR1 antag 16.

High-throughput results from PubChem.
